Calls of active or inactive are those of the source. The calls are words filed in the database; no cut-off is given here.
Tests used:
Staphylococcus aureus [1] = assay: Bactericidal activity against Staphylococcus aureus E19977 assessed as log reduction in cfu at 0.5 mg/liter after 24 hrs by time-kill study; assay type: functional, organism-based
Procedure, shortened: (§1)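 In vitro kinetic model simulating antibiotic elimination without inoculum change. Exponential-phase E19977 was added at a final 10^6.3 CFU/ml. Starting drug concentration matched the human free peak, with the human half-life simulated. Samples were plated on 5% blood agar at 0, 2, 4, 6, 8, 12 and 24 h, with growth controls in each run. Results are shown as mean and range, n = 2.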

Staphylococcus aureus [2] = assay: Antibacterial activity against Staphylococcus aureus E19977 infected in NMRI mouse assessed as log reduction in bacterial cfu in peritoneum at 10 mg/kg, sc administered as single dose 2 hrs after infection measured after 4 hrs; assay type: functional, organism-based; design: dose 10 mg/kg
Procedure, shortened: (§2)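 NMRI mice were infected i.p. with S. aureus E19977 in 5% mucin. A single dose (60 mg/kg or 10 mg/kg) was given 1, 2 or 3 h after inoculation, four mice per group. Peritoneal wash was sampled after 4 h of treatment and separated into total, extracellular and intracellular counts by lysostaphin/centrifugation. Δlog10 CFU/ml was calculated against vehicle-treated mice infected for the same time (5, 6 or 7 h).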

Staphylococcus aureus [3] = assay: Bactericidal activity against Staphylococcus aureus E19977 assessed as log reduction in cfu at 20 mg/liter upto 24 hrs by time-kill study; assay type: functional
Procedure, shortened: (§3)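 In vitro kinetic model: exponential-phase bacteria at a final 10^6.3 CFU/ml were exposed to a starting concentration set to the human free peak level. Elimination followed the simulated human half-life. Samples were taken at 0, 2, 4, 6, 8, 12 and 24 h and counted on 5% blood agar (detection limit 25 CFU/ml). Growth controls were included; n = 2.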

Staphylococcus aureus [4] = assay: Antibacterial activity against Staphylococcus aureus E19977 infected in NMRI mouse assessed as log reduction in extracellular bacterial cfu in peritoneum at 10 mg/kg, sc administered as single dose 3 hrs after infection measured after 4 hrs; assay type: functional, organism-based; design: dose 10 mg/kg; procedure, shortened: as §2
Staphylococcus aureus [5] = assay: Bactericidal activity against Staphylococcus aureus E19977 assessed as log reduction in cfu at 20 mg/liter after 24 hrs by time-kill study; assay type: functional, organism-based; procedure, shortened: as §1
Staphylococcus aureus [6] = assay: Antibacterial activity against Staphylococcus aureus E19977 by Etest; assay type: functional
Staphylococcus aureus [7] = assay: Antibacterial activity against Staphylococcus aureus E19977 infected in NMRI mouse assessed as log reduction in intracellular bacterial cfu in peritoneum at 60 mg/kg, sc administered as single dose 2 hrs after infection measured within 4 hrs; assay type: functional, organism-based; design: dose 60 mg/kg
Procedure, shortened: (§4)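 NMRI mice were infected i.p. and given one or three doses (every 8 h), starting 2 h post-inoculation, at 200 mg/kg or 60 mg/kg, four mice per group. Peritoneal washes were sampled over 19 h of treatment. Total, extracellular and intracellular CFU/ml (lysostaphin separation) were compared with the pretreatment level; mean ± range, n = 2. Untreated controls were sampled only at 6 h of infection.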

Serum [8] = assay: Protein binding in human serum at 600 mg, po; assay type: ADME, organism-based; conditions: in vivo
Staphylococcus aureus [9] = assay: Antibacterial activity against Staphylococcus aureus E19977 infected in NMRI mouse assessed as log reduction in bacterial cfu in peritoneum at 10 mg/kg, sc administered as single dose 1 hr after infection measured after 4 hrs; assay type: functional, organism-based; design: dose 10 mg/kg; procedure, shortened: as §2
Staphylococcus aureus [10] = assay: Antibacterial activity against Staphylococcus aureus E19977 infected in NMRI mouse assessed as log reduction in bacterial cfu in peritoneum at 10 mg/kg, sc administered 2 hrs after infection measured after 4 hrs; assay type: functional, organism-based; design: dose 10 mg/kg
Procedure, shortened: (§5)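 Outbred female NMRI mice (25 to 30 g) received 0.5 ml of 10^7.7 CFU/ml inoculum in 5% mucin i.p. A single dose was given 2 h post-challenge, and mice were sampled 4 h later by 2.0 ml saline peritoneal wash, pooling two mice. Extracellular and intracellular fractions were separated by 300 × g centrifugation, lysostaphin, four HBSS washes and water lysis. Counts on blood agar; median of n = 8.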

Staphylococcus aureus [11] = assay: Bactericidal activity against Staphylococcus aureus E19977 assessed as log reduction in cfu at 1.5 mg/liter after 24 hrs by time-kill study; assay type: functional, organism-based; procedure, shortened: as §1
Staphylococcus aureus [12] = assay: Antibacterial activity against Staphylococcus aureus E19977 infected in NMRI mouse assessed as log reduction in extracellular bacterial cfu in peritoneum at 60 mg/kg, sc administered as single dose 2 hrs after infection measured upto 19 hrs; assay type: functional, organism-based; design: dose 60 mg/kg; procedure, shortened: as §4
Staphylococcus aureus [13] = assay: Antibacterial activity against Staphylococcus aureus E19977 infected in NMRI mouse assessed as log reduction in bacterial cfu in peritoneum at 60 mg/kg, sc administered as single dose 2 hrs after infection measured upto 19 hrs; assay type: functional, organism-based; design: dose 60 mg/kg; procedure, shortened: as §4
Staphylococcus aureus [14] = assay: Bactericidal activity against Staphylococcus aureus E19977 assessed as log reduction in cfu at 2 mg/liter upto 24 hrs by time-kill study; assay type: functional
Procedure, shortened: (§6)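 Clinical bacteremia isolate (penicillin-resistant, methicillin-susceptible). Exponential-phase bacteria were placed in an in vitro kinetic model that simulates drug elimination without changing the inoculum. The starting drug level matched the human free peak serum concentration after a single dose, with simulated human elimination half-life. Samples were taken at 0, 2, 4, 6, 8, 12 and 24 h, with growth controls in each run.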

Staphylococcus aureus [15] = assay: Antibacterial activity against Staphylococcus aureus E19977 infected in NMRI mouse assessed as log reduction in intracellular bacterial cfu in peritoneum at 10 mg/kg, sc administered 2 hrs after infection measured after 4 hrs; assay type: functional, organism-based; design: dose 10 mg/kg; procedure, shortened: as §5
Staphylococcus aureus [16] = assay: Antibacterial activity against Staphylococcus aureus E19977 infected in NMRI mouse assessed as log reduction in intracellular bacterial cfu in peritoneum at 60 mg/kg, sc administered 2 hrs after infection evry 8 hrs as three-dose regimen measured after 19 hrs; assay type: functional, organism-based; design: dose 60 mg/kg; procedure, shortened: as §4
Staphylococcus aureus [17] = assay: Antibacterial activity against Staphylococcus aureus E19977 infected in NMRI mouse assessed as log reduction in intracellular bacterial cfu in peritoneum at 60 mg/kg, sc administered as single dose 2 hrs after infection measured upto 19 hrs; assay type: functional, organism-based; design: dose 60 mg/kg; procedure, shortened: as §4
Staphylococcus aureus [18] = assay: Antibacterial activity against Staphylococcus aureus E19977 infected in NMRI mouse assessed as log reduction in intracellular bacterial cfu in peritoneum at 10 mg/kg, sc administered as single dose 1 hr after infection measured after 4 hrs; assay type: functional, organism-based; design: dose 10 mg/kg; procedure, shortened: as §2
Staphylococcus aureus [19] = assay: Bactericidal activity against Staphylococcus aureus E19977 assessed as log reduction in cfu at 1.5 mg/liter upto 24 hrs by time-kill study; assay type: functional; conditions: in the assay text read “2.0 mg/liter” for “1.5 mg/liter”; procedure, shortened: as §6
Staphylococcus aureus [20] = assay: Bactericidal activity against Staphylococcus aureus E19977 assessed as log reduction in cfu at 9 mg/liter after 24 hrs by time-kill study; assay type: functional, organism-based; procedure, shortened: as §1
Staphylococcus aureus [21] = assay: Antibacterial activity against Staphylococcus aureus E19977 infected in NMRI mouse assessed as log reduction in intracellular bacterial cfu in peritoneum at 10 mg/kg, sc administered as single dose 3 hrs after infection measured after 4 hrs; assay type: functional, organism-based; design: dose 10 mg/kg; procedure, shortened: as §2
Staphylococcus aureus [22] = assay: Bactericidal activity against Staphylococcus aureus E19977 assessed as log reduction in cfu at 2 mg/liter after 12 hrs by time-kill study; assay type: functional; procedure, shortened: as §6
Staphylococcus aureus [23] = assay: Antibacterial activity against Staphylococcus aureus E19977 infected in NMRI mouse assessed as log reduction in intracellular bacterial cfu in peritoneum at 10 mg/kg, sc administered as single dose 2 hrs after infection measured after 4 hrs; assay type: functional, organism-based; design: dose 10 mg/kg; procedure, shortened: as §2
Staphylococcus aureus [24] = assay: Antibacterial activity against Staphylococcus aureus E19977 infected in NMRI mouse assessed as log reduction in extracellular bacterial cfu in peritoneum at 10 mg/kg, sc administered as single dose 2 hrs after infection measured after 4 hrs; assay type: functional, organism-based; design: dose 10 mg/kg; procedure, shortened: as §2
Staphylococcus aureus [25] = assay: Bactericidal activity against Staphylococcus aureus E19977 assessed as log reduction in cfu at 2 mg/liter after 24 hrs by time-kill study; assay type: functional, organism-based; procedure, shortened: as §1
Staphylococcus aureus [26] = assay: Antibacterial activity against Staphylococcus aureus E19977 infected in NMRI mouse assessed as log reduction in bacterial cfu in peritoneum at 10 mg/kg, sc administered as single dose 3 hrs after infection measured after 4 hrs; assay type: functional, organism-based; design: dose 10 mg/kg; procedure, shortened: as §2
Staphylococcus aureus [27] = assay: Antibacterial activity against Staphylococcus aureus E19977 infected in NMRI mouse assessed as log reduction in extracellular bacterial cfu in peritoneum at 10 mg/kg, sc administered 2 hrs after infection measured after 4 hrs; assay type: functional, organism-based; design: dose 10 mg/kg; procedure, shortened: as §5
Staphylococcus aureus [28] = assay: Antibacterial activity against Staphylococcus aureus E19977 infected in NMRI mouse assessed as log reduction in extracellular bacterial cfu in peritoneum at 10 mg/kg, sc administered as single dose 1 hr after infection measured after 4 hrs; assay type: functional, organism-based; design: dose 10 mg/kg; procedure, shortened: as §2
Serum [29] = assay: Protein binding in human serum at 240 mg, im; assay type: ADME, cell-free
Homo sapiens [30] = assay: Half life in human at 240 mg, im; assay type: ADME, organism-based; conditions: in vivo
Homo sapiens [31] = assay: Cmax in human at 240 mg, im; assay type: ADME, organism-based; design: dose 240 mg, route […]; conditions: in vivo
Staphylococcus aureus [32] = assay: Bactericidal activity against Staphylococcus aureus E19977 assessed as log reduction in cfu at 9 mg/liter upto 24 hrs by time-kill study; assay type: functional, organism-based; procedure, shortened: as §3

With CO[C@H]1/C=C/O[C@@]2(C)Oc3c(C)c(O)c4c(O)c(c(/C=N/N5CCN(C)CC5)c(O)c4c3C2=O)NC(=O)/C(C)=C\C=C\[C@H](C)[C@H](O)[C@@H](C)[C@@H](O)[C@@H](C)[C@H](OC(C)=O)[C@@H]1C [RIFAMPIN] as the compound, how does the Activity (Staphylococcus aureus [1]) read?
The Activity was “inactive”.

What about the Activity (Staphylococcus aureus [2]) of the same compound?
The Activity was “inactive”.

And the FC (Staphylococcus aureus [3])?
Its FC is >2.

And the Activity (Staphylococcus aureus [4])?
The Activity was “inactive”.

And the Activity (Staphylococcus aureus [5])?
The Activity was “inactive”.

And the MIC (Staphylococcus aureus [6])?
Its MIC is < 0.016 mg/L.

What about the Activity (Staphylococcus aureus [7]) of the same compound?
Its Activity is “inactive”.

What about the Activity (Serum [8]) of the same compound?
The Activity was 80%.

And the Activity (Staphylococcus aureus [9])?
The Activity was “Active”.

What about the Activity (Staphylococcus aureus [10]) of the same compound?
Its Activity is “Active”.

And the Activity (Staphylococcus aureus [11])?
Its Activity is “inactive”.

What about the Activity (Staphylococcus aureus [12]) of the same compound?
The Activity was “inactive”.

What about the Activity (Staphylococcus aureus [13]) of the same compound?
The Activity was “inactive”.

And the FC (Staphylococcus aureus [14])?
Its FC is 2.

And the Activity (Staphylococcus aureus [15])?
The Activity was “Active”.

What about the Activity (Staphylococcus aureus [16]) of the same compound?
Its Activity is “inactive”.

What about the Activity (Staphylococcus aureus [17]) of the same compound?
The Activity was “inactive”.

What about the Activity (Staphylococcus aureus [18]) of the same compound?
Its Activity is “Active”.

And the FC (Staphylococcus aureus [19])?
The FC was 2.

And the Activity (Staphylococcus aureus [20])?
The Activity was “inactive”.

What about the Activity (Staphylococcus aureus [21]) of the same compound?
Its Activity is “inactive”.

And the FC (Staphylococcus aureus [22])?
The FC was 2.

And the Activity (Staphylococcus aureus [23])?
Its Activity is “inactive”.

What about the Activity (Staphylococcus aureus [24]) of the same compound?
Its Activity is “inactive”.

What about the Activity (Staphylococcus aureus [25]) of the same compound?
The Activity was “inactive”.

And the Activity (Staphylococcus aureus [26])?
Its Activity is “inactive”.

What about the Activity (Staphylococcus aureus [27]) of the same compound?
The Activity was “inactive”.

And the Activity (Staphylococcus aureus [28])?
Its Activity is “Active”.

Which results are given for GENTAMICIN [listing 1 of 2 here]?
Activity (Serum [29]): 10%; t1/2 (Homo sapiens [30]): 2 h; Cmax (Homo sapiens [31]): 10 µg/mL

Which Activity (Staphylococcus aureus [1]) does the source give for GENTAMICIN [listing 2 of 2 here] here?
Its Activity is “inactive”.

What about the FC (Staphylococcus aureus [3]) of the same compound?
Its FC is > 2.

And the Activity (Staphylococcus aureus [5])?
Its Activity is “inactive”.

What about the MIC (Staphylococcus aureus [6]) of the same compound?
The MIC was 0.38 mg/L.

What about the Activity (Staphylococcus aureus [10]) of the same compound?
Its Activity is “inactive”.

And the Activity (Staphylococcus aureus [11])?
The Activity was “inactive”.

And the Activity (Staphylococcus aureus [15])?
The Activity was “inactive”.

What about the Activity (Staphylococcus aureus [20]) of the same compound?
Its Activity is “inactive”.

And the FC (Staphylococcus aureus [32])?
Its FC is 4.

And the Activity (Staphylococcus aureus [25])?
The Activity was “inactive”.

And the Activity (Staphylococcus aureus [27])?
Its Activity is “inactive”.

Reference: ChEMBL document CHEMBL1649157, “Intracellular activity of antibiotics against Staphylococcus aureus in a mouse peritonitis model” (Antimicrob Agents Chemother, 2009)
